Measurements published in ChEMBL document CHEMBL3124843, “Synthesis, cytostatic, antimicrobial, and anti-HCV activity of 6-substituted 7-(het)aryl-7-deazapurine ribonucleosides” (J Med Chem, 2014).
Activity calls are given as the source filed them. How the calls were made is not given here.

What was measured:
[1] = Cytotoxicity against human HuH7 cells infected with Hepatitis C virus subtype 1b; assay type: cell-based, Huh-7
Hepatitis C virus = test: Antiviral activity against Hepatitis C virus subtype 1b infected in human HuH7 cells; assay type: functional, organism-based, Hepacivirus hominis; conditions: genotype 1b, Huh-7
Candida tropicalis = test: Antifungal activity against Candida tropicalis after 48 hrs; assay type: functional, organism-based
Pichia kudriavzevii = test: Antifungal activity against Candida crusei after 48 hrs; assay type: functional, organism-based
Candida parapsilosis = test: Antifungal activity against Candida parapsilosis after 48 hrs; assay type: functional, organism-based
Candida albicans = test: Antifungal activity against Candida albicans after 48 hrs; assay type: functional, organism-based
Pseudomonas aeruginosa [2] = test: Antibacterial activity against multi-resistant Pseudomonas aeruginosa A/16575 after 24 hrs; assay type: functional, organism-based
Escherichia coli [3] = test: Antibacterial activity against multi-resistant Escherichia coli C/16702 after 24 hrs; assay type: functional, organism-based
[4] = test system: Staphylococcus haemolyticus; test: Antibacterial activity against methicillin-resistant Staphylococcus haemolyticus A/16568 after 24 hrs; assay type: functional, organism-based
Staphylococcus aureus [5] = test: Antibacterial activity against methicillin-resistant Staphylococcus aureus MRSA 4591 after 24 hrs; assay type: functional, organism-based
Pseudomonas aeruginosa [6] = test: Antibacterial activity against Pseudomonas aeruginosa CCM 3955 after 24 hrs; assay type: functional, organism-based
Escherichia coli [7] = test: Antibacterial activity against Escherichia coli CCM 3954 after 24 hrs; assay type: functional, organism-based
Staphylococcus aureus [8] = test: Antibacterial activity against Staphylococcus aureus CCM 3953 after 24 hrs; assay type: functional, organism-based
Enterococcus faecalis = test: Antibacterial activity against Enterococcus faecalis CCM 4224 after 24 hrs; assay type: functional, organism-based
[9] = Antiproliferative activity against human HeLaS3 cells after 72 hrs by XTT assay; assay type: functional, cell-based; conditions: HeLa S3, 72 h
Procedure, shortened: (§1)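 Antiproliferative test on HL-60 promyelocytic leukemia and HeLa S3 cervical carcinoma cells growing in liquid suspension.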

HL-60 = test: Antiproliferative activity against human HL60 cells after 72 hrs by XTT assay; assay type: functional, cell-based; conditions: HL-60, 72 h; procedure, shortened: as §1
HepG2 = test: Antiproliferative activity against human HepG2 cells after 72 hrs by XTT assay; assay type: functional, cell-based; conditions: HepG2, 72 h
MRC5 = test: Cytostatic activity against human MRC5 cells after 72 hrs by MTT assay; assay type: ADME, cell-based; conditions: MRC5, 72 h
Procedure, shortened: (§2)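 IC50 is the concentration that cuts cell growth by 50%, read by quantitative metabolic MTT staining after a 3-day treatment. The resistant sublines were made by raising the concentration of the cytotoxic drug step by step. CEM-DNR-bulk (daunorubicin-selected) stably overexpresses mrp-1. K562-TAX (paclitaxel-selected) expresses only mdr-1. HCT116p53−/− carries null p53 alleles. BJ and MRC-5 are nonmalignant fibroblasts.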

BJ = test: Cytostatic activity against human BJ cells after 72 hrs by MTT assay; assay type: ADME, cell-based; procedure, shortened: as §2
HCT-116 [10] = test: Cytostatic activity against p53-deficient human HCT116 cells after 72 hrs by MTT assay; assay type: functional, cell-based; conditions: HCT-116, 72 h; procedure, shortened: as §2
HCT-116 [11] = test: Cytostatic activity against human HCT116 cells after 72 hrs by MTT assay; assay type: functional, cell-based; conditions: HCT-116, 72 h; procedure, shortened: as §2
A549 = test: Cytostatic activity against human A549 cells after 72 hrs by MTT assay; assay type: functional, cell-based; conditions: A549, 72 h; procedure, shortened: as §2
K562 [12] = test: Cytostatic activity against paclitaxel-resistant human K562 cells after 72 hrs by MTT assay; assay type: functional, cell-based; conditions: K562, 72 h; procedure, shortened: as §2
K562 [13] = test: Cytostatic activity against human K562 cells after 72 hrs by MTT assay; assay type: functional, cell-based; conditions: K562, 72 h; procedure, shortened: as §2
[14] = Cytostatic activity against human CEM-DNR-bulk cells after 72 hrs by MTT assay; assay type: functional, cell-based; procedure, shortened: as §2
CCRF-CEM = test: Cytostatic activity against human CCRF-CEM cells after 72 hrs by MTT assay; assay type: functional, cell-based; procedure, shortened: as §2

Nc1nc2c(c(-c3cccs3)cn2[C@@H]2O[C@H](CO)[C@@H](O)[C@H]2O)c(=O)[nH]1
CC50 [1]: > 44 µM | EC50 (Hepatitis C virus): 18.8 µM | Activity (Candida tropicalis): inactive | Activity (Pichia kudriavzevii): inactive | Activity (Candida parapsilosis): inactive | Activity (Candida albicans): inactive | Activity (Pseudomonas aeruginosa [2]): inactive | Activity (Escherichia coli [3]): inactive | Activity [4]: inactive | Activity (Staphylococcus aureus [5]): inactive | Activity (Pseudomonas aeruginosa [6]): inactive | Activity (Escherichia coli [7]): inactive | Activity (Staphylococcus aureus [8]): inactive | Activity (Enterococcus faecalis): inactive | IC50 [9]: > 20 µM | IC50 (HL-60): > 20 µM | IC50 (HepG2): > 20 µM | IC50 (MRC5): > 100 µM | IC50 (BJ): > 100 µM | IC50 (HCT-116 [10]): 19.8 µM | IC50 (HCT-116 [11]): > 20 µM | IC50 (A549): > 20 µM | IC50 (K562 [12]): 16.8 µM | IC50 (K562 [13]): > 20 µM | IC50 [14]: > 20 µM | IC50 (CCRF-CEM): > 20 µM

Nc1nc(N)c2c(-c3cccs3)cn([C@@H]3O[C@H](CO)[C@@H](O)[C@H]3O)c2n1
CC50 [1]: > 44 µM | EC50 (Hepatitis C virus): 10 µM | Activity (Candida tropicalis): inactive | Activity (Pichia kudriavzevii): inactive | Activity (Candida parapsilosis): inactive | Activity (Candida albicans): inactive | Activity (Pseudomonas aeruginosa [2]): inactive | Activity (Escherichia coli [3]): inactive | Activity [4]: inactive | Activity (Staphylococcus aureus [5]): inactive | Activity (Pseudomonas aeruginosa [6]): inactive | Activity (Escherichia coli [7]): inactive | Activity (Staphylococcus aureus [8]): inactive | Activity (Enterococcus faecalis): inactive | IC50 [9]: > 20 µM | IC50 (HL-60): > 20 µM | IC50 (HepG2): > 20 µM | IC50 (MRC5): > 100 µM | IC50 (BJ): > 100 µM | IC50 (HCT-116 [10]): > 20 µM | IC50 (HCT-116 [11]): > 20 µM | IC50 (A549): > 20 µM | IC50 (K562 [12]): > 20 µM | IC50 (K562 [13]): > 20 µM | IC50 [14]: > 20 µM | IC50 (CCRF-CEM): > 20 µM

Nc1nc(N)c2c(-c3ccoc3)cn([C@@H]3O[C@H](CO)[C@@H](O)[C@H]3O)c2n1
CC50 [1]: > 44 µM | EC50 (Hepatitis C virus): 21.3 µM | Activity (Candida tropicalis): inactive | Activity (Pichia kudriavzevii): inactive | Activity (Candida parapsilosis): inactive | Activity (Candida albicans): inactive | Activity (Pseudomonas aeruginosa [2]): inactive | Activity (Escherichia coli [3]): inactive | Activity [4]: inactive | Activity (Staphylococcus aureus [5]): inactive | Activity (Pseudomonas aeruginosa [6]): inactive | Activity (Escherichia coli [7]): inactive | Activity (Staphylococcus aureus [8]): inactive | Activity (Enterococcus faecalis): inactive | IC50 [9]: > 20 µM | IC50 (HL-60): > 20 µM | IC50 (HepG2): > 20 µM | IC50 (MRC5): > 100 µM | IC50 (BJ): > 100 µM | IC50 (HCT-116 [10]): > 20 µM | IC50 (HCT-116 [11]): > 20 µM | IC50 (A549): > 20 µM | IC50 (K562 [12]): > 20 µM | IC50 (K562 [13]): > 20 µM | IC50 [14]: > 20 µM | IC50 (CCRF-CEM): > 20 µM

Nc1nc(N)c2c(-c3ccco3)cn([C@@H]3O[C@H](CO)[C@@H](O)[C@H]3O)c2n1
CC50 [1]: > 44 µM | EC50 (Hepatitis C virus): 12.5 µM | Activity (Candida tropicalis): inactive | Activity (Pichia kudriavzevii): inactive | Activity (Candida parapsilosis): inactive | Activity (Candida albicans): inactive | Activity (Pseudomonas aeruginosa [2]): inactive | Activity (Escherichia coli [3]): inactive | Activity [4]: inactive | Activity (Staphylococcus aureus [5]): inactive | Activity (Pseudomonas aeruginosa [6]): inactive | Activity (Escherichia coli [7]): inactive | Activity (Staphylococcus aureus [8]): inactive | Activity (Enterococcus faecalis): inactive | IC50 [9]: > 20 µM | IC50 (HL-60): > 20 µM | IC50 (HepG2): > 20 µM | IC50 (MRC5): > 100 µM | IC50 (BJ): > 100 µM | IC50 (HCT-116 [10]): > 20 µM | IC50 (HCT-116 [11]): > 20 µM | IC50 (A549): > 20 µM | IC50 (K562 [12]): > 20 µM | IC50 (K562 [13]): > 20 µM | IC50 [14]: > 20 µM | IC50 (CCRF-CEM): > 20 µM

COc1nc(N)nc2c1c(-c1ccoc1)cn2[C@@H]1O[C@H](CO)[C@@H](O)[C@H]1O
CC50 [1]: > 44 µM | EC50 (Hepatitis C virus): 19.7 µM | Activity (Candida tropicalis): inactive | Activity (Pichia kudriavzevii): inactive | Activity (Candida parapsilosis): inactive | Activity (Candida albicans): inactive | Activity (Pseudomonas aeruginosa [2]): inactive | Activity (Escherichia coli [3]): inactive | Activity [4]: inactive | Activity (Staphylococcus aureus [5]): inactive | Activity (Pseudomonas aeruginosa [6]): inactive | Activity (Escherichia coli [7]): inactive | Activity (Staphylococcus aureus [8]): inactive | Activity (Enterococcus faecalis): inactive | IC50 [9]: > 20 µM | IC50 (HL-60): > 20 µM | IC50 (HepG2): > 20 µM | IC50 (MRC5): > 100 µM | IC50 (BJ): > 100 µM | IC50 (HCT-116 [10]): > 20 µM | IC50 (HCT-116 [11]): > 20 µM | IC50 (A549): > 20 µM | IC50 (K562 [12]): > 20 µM | IC50 (K562 [13]): > 20 µM | IC50 [14]: > 20 µM | IC50 (CCRF-CEM): > 20 µM

COc1nc(N)nc2c1c(-c1ccsc1)cn2[C@@H]1O[C@H](CO)[C@@H](O)[C@H]1O
CC50 [1]: > 44 µM | EC50 (Hepatitis C virus): 14.5 µM | Activity (Candida tropicalis): inactive | Activity (Pichia kudriavzevii): inactive | Activity (Candida parapsilosis): inactive | Activity (Candida albicans): inactive | Activity (Pseudomonas aeruginosa [2]): inactive | Activity (Escherichia coli [3]): inactive | Activity [4]: inactive | Activity (Staphylococcus aureus [5]): inactive | Activity (Pseudomonas aeruginosa [6]): inactive | Activity (Escherichia coli [7]): inactive | Activity (Staphylococcus aureus [8]): inactive | Activity (Enterococcus faecalis): inactive | IC50 [9]: > 20 µM | IC50 (HL-60): > 20 µM | IC50 (HepG2): > 20 µM | IC50 (MRC5): > 100 µM | IC50 (BJ): > 100 µM | IC50 (HCT-116 [10]): > 20 µM | IC50 (HCT-116 [11]): > 20 µM | IC50 (A549): > 100 µM | IC50 (K562 [12]): > 20 µM | IC50 (K562 [13]): > 20 µM | IC50 [14]: > 20 µM | IC50 (CCRF-CEM): > 20 µM

C#Cc1cn([C@@H]2O[C@H](CO)[C@@H](O)[C@H]2O)c2nc(C)nc(N)c12
CC50 [1]: > 44 µM | EC50 (Hepatitis C virus): 8 µM | Activity (Candida tropicalis): inactive | Activity (Pichia kudriavzevii): inactive | Activity (Candida parapsilosis): inactive | Activity (Candida albicans): inactive | Activity (Pseudomonas aeruginosa [2]): inactive | Activity (Escherichia coli [3]): inactive | Activity [4]: inactive | Activity (Staphylococcus aureus [5]): inactive | Activity (Pseudomonas aeruginosa [6]): inactive | Activity (Escherichia coli [7]): inactive | Activity (Staphylococcus aureus [8]): inactive | Activity (Enterococcus faecalis): inactive | IC50 [9]: > 20 µM | IC50 (HL-60): > 20 µM | IC50 (HepG2): > 20 µM | IC50 (MRC5): > 100 µM | IC50 (BJ): > 100 µM | IC50 (HCT-116 [10]): > 20 µM | IC50 (HCT-116 [11]): > 20 µM | IC50 (A549): > 20 µM | IC50 (K562 [12]): 3.29 µM | IC50 (K562 [13]): > 20 µM | IC50 [14]: 12.6 µM | IC50 (CCRF-CEM): > 20 µM
